Measurements published in ChEMBL document CHEMBL3739379, “Anti-Candida activity and cytotoxicity of a large library of new N-substituted-1,3-thiazolidin-4-one derivatives” (Eur J Med Chem, 2016).
Converted amounts (≈) assume the structure as drawn.

Assays:
Format in all cases: functional
[1] = test system: Staphylococcus aureus; experiment: Antibacterial activity against Staphylococcus aureus after 18 to 22 hrs by broth microdilution method
Method in brief: (§1)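 Broth microdilution per NCCLS in Mueller-Hinton II broth; isolates subcultured for purity. Compounds dissolved in DMSO, serial dilutions 256 to 0.5 µg/mL; inoculum 10^5/mL. Controls: organism without compound, medium only. Incubation 18 to 22 h at 35 °C. MIC is the lowest concentration giving complete growth inhibition, read by unaided eye.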

[2] = test system: Staphylococcus warneri; experiment: Antibacterial activity against Staphylococcus warneri after 18 to 22 hrs by broth microdilution method; method in brief: as §1
[3] = test system: Enterococcus faecalis; experiment: Antibacterial activity against […] faecalis after 18 to 22 hrs by broth microdilution method; method in brief: as §1
[4] = test system: Staphylococcus haemolyticus; experiment: Antibacterial activity against Staphylococcus haemolyticus after 18 to 22 hrs by broth microdilution method; method in brief: as §1
[5] = test system: Escherichia coli; experiment: Antibacterial activity against Escherichia coli at after 18 to 22 hrs by broth microdilution method; method in brief: as §1
[6] = test system: Proteus mirabilis; experiment: Antibacterial activity against Proteus mirabilis after 18 to 22 hrs by broth microdilution method; method in brief: as §1
[7] = test system: Enterobacter sp.; experiment: Antibacterial activity against Enterobacter sp. after 18 to 22 hrs by broth microdilution method; method in brief: as §1
[8] = test system: Klebsiella oxytoca; experiment: Antibacterial activity against Klebsiella oxytoca after 18 to 22 hrs by broth microdilution method; method in brief: as §1
[9] = test system: Candida albicans; experiment: Antifungal activity against Candida albicans clinical isolate after 24 hrs by sabouraud dextrose broth based microdilution method
Method in brief: (§2)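 Clinical isolates identified by conventional methods and subcultured for purity. Broth microdilution per NCCLS in Sabouraud dextrose broth; compounds dissolved in DMSO and serially diluted; inoculum 10^3/mL. Controls: fungi without compound, medium only. Incubated 24 h at 37 °C. MIC is the lowest concentration with complete growth inhibition by unaided eye. Values are geometric means over isolates per species.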

[10] = test system: Nakaseomyces glabratus; experiment: Antifungal activity against Candida glabrata clinical isolate after 24 hrs by sabouraud dextrose broth based microdilution method; method in brief: as §2
[11] = test system: Candida tropicalis; experiment: Antifungal activity against Candida tropicalis clinical isolate after 24 hrs by sabouraud dextrose broth based microdilution method; method in brief: as §2
[12] = test system: Pichia kudriavzevii; experiment: Antifungal activity against Candida krusei clinical isolate after 24 hrs by sabouraud dextrose broth based microdilution method; method in brief: as §2
[13] = test system: Candida parapsilosis; experiment: Antifungal activity against Candida parapsilosis clinical isolate after 24 hrs by sabouraud dextrose broth based microdilution method; conditions: Lodderomyces parapsilosis; method in brief: as §2
[14] = test system: [Candida] sake; experiment: Antifungal activity against Candida sake clinical isolate after 24 hrs by sabouraud dextrose broth based microdilution method; conditions: Fermentozyma sake; method in brief: as §2

Compound | MIC [1] | MIC [2] | MIC [3] | MIC [5] | MIC [6] | MIC [7] | MIC [8] | MIC [9] | MIC [10] | MIC [11] | MIC [12] | MIC [13] | MIC [14] | MIC [4]
C/C(=N\N=C1/SCC(=O)N1Cc1ccc([N+](=O)[O-])cc1)c1ccccc1 | > 256 µg/mL | > 256 µg/mL | > 256 µg/mL | > 256 µg/mL | > 256 µg/mL | > 256 µg/mL | > 256 µg/mL | 4 µg/mL (≈ 10.9 µM) | 32 µg/mL (≈ 86.9 µM) | 2 µg/mL (≈ 5.43 µM) | 8 µg/mL (≈ 21.7 µM) | 4 µg/mL (≈ 10.9 µM) | 2 µg/mL (≈ 5.43 µM) | > 256 µg/mL
CCCCCC/C(C)=N/N=C1\SCC(=O)N1Cc1cccc2ccccc12 | > 256 µg/mL | > 256 µg/mL | > 256 µg/mL | > 256 µg/mL | > 256 µg/mL | > 256 µg/mL | > 256 µg/mL | 2 µg/mL (≈ 5.24 µM) | 2 µg/mL (≈ 5.24 µM) | 8 µg/mL (≈ 21 µM) | 8 µg/mL (≈ 21 µM) | 16 µg/mL (≈ 41.9 µM) | 16 µg/mL (≈ 41.9 µM) | > 256 µg/mL
O=C1CS/C(=N\N=C\c2ccco2)N1Cc1ccc([N+](=O)[O-])cc1 | > 256 µg/mL | > 256 µg/mL | > 256 µg/mL | > 256 µg/mL | > 256 µg/mL | > 256 µg/mL | > 256 µg/mL | 4 µg/mL (≈ 11.6 µM) | 8 µg/mL (≈ 23.2 µM) | 2 µg/mL (≈ 5.81 µM) | 16 µg/mL (≈ 46.5 µM) | 16 µg/mL (≈ 46.5 µM) | 2 µg/mL (≈ 5.81 µM) | > 256 µg/mL
O=C1CS/C(=N\N=C\c2cccc3ccccc23)N1Cc1ccc([N+](=O)[O-])cc1 | > 256 µg/mL | > 256 µg/mL | > 256 µg/mL | > 256 µg/mL | > 256 µg/mL | > 256 µg/mL | > 256 µg/mL | 256 µg/mL (≈ 633 µM) | 64 µg/mL (≈ 158 µM) | 16 µg/mL (≈ 39.6 µM) | 8 µg/mL (≈ 19.8 µM) | 8 µg/mL (≈ 19.8 µM) | 8 µg/mL (≈ 19.8 µM) | > 256 µg/mL
CC1CCC/C1=N\N=C1/SCC(=O)N1CN1C(=O)c2ccccc2C1=O (centres undefined) | > 256 µg/mL | > 256 µg/mL | > 256 µg/mL | > 256 µg/mL | > 256 µg/mL | > 256 µg/mL | > 256 µg/mL | 16 µg/mL (≈ 43.2 µM) | 32 µg/mL (≈ 86.4 µM) | 4 µg/mL (≈ 10.8 µM) | 2 µg/mL (≈ 5.4 µM) | 8 µg/mL (≈ 21.6 µM) | 8 µg/mL (≈ 21.6 µM) | > 256 µg/mL
C/C(=N\N=C1/SCC(=O)N1Cc1ccc([N+](=O)[O-])cc1)C1CCCCC1 | > 256 µg/mL | > 256 µg/mL | > 256 µg/mL | > 256 µg/mL | > 256 µg/mL | > 256 µg/mL | > 256 µg/mL | 4 µg/mL (≈ 10.7 µM) | 16 µg/mL (≈ 42.7 µM) | 32 µg/mL (≈ 85.5 µM) | 2 µg/mL (≈ 5.34 µM) | 32 µg/mL (≈ 85.5 µM) | 32 µg/mL (≈ 85.5 µM) | > 256 µg/mL

Continued, in another order:

MIC [1] | MIC [2] | MIC [3] | MIC [5] | MIC [6] | MIC [7] | MIC [8] | MIC [9] | MIC [10] | MIC [11] | MIC [12] | MIC [13] | MIC [14] | Compound | MIC [4]
> 256 µg/mL | > 256 µg/mL | > 256 µg/mL | > 256 µg/mL | > 256 µg/mL | > 256 µg/mL | > 256 µg/mL | 32 µg/mL (≈ 88 µM) | 32 µg/mL (≈ 88 µM) | 128 µg/mL (≈ 352 µM) | 4 µg/mL (≈ 11 µM) | 4 µg/mL (≈ 11 µM) | 4 µg/mL (≈ 11 µM) | C/C(=N\N=C1/SCC(=O)N1Cc1cccc2ccccc12)c1ccco1 | > 256 µg/mL
> 256 µg/mL | > 256 µg/mL | > 256 µg/mL | > 256 µg/mL | > 256 µg/mL | > 256 µg/mL | > 256 µg/mL | 4 µg/mL (≈ 10 µM) | 32 µg/mL (≈ 80.3 µM) | 8 µg/mL (≈ 20.1 µM) | 4 µg/mL (≈ 10 µM) | 4 µg/mL (≈ 10 µM) | 4 µg/mL (≈ 10 µM) | O=C1c2ccccc2C(=O)N1CN1C(=O)CS/C1=N\N=C1CCCCCCC1 | > 256 µg/mL
> 256 µg/mL | > 256 µg/mL | > 256 µg/mL | > 256 µg/mL | > 256 µg/mL | > 256 µg/mL | > 256 µg/mL | 8 µg/mL (≈ 21.1 µM) | 8 µg/mL (≈ 21.1 µM) | 256 µg/mL (≈ 675 µM) | 2 µg/mL (≈ 5.27 µM) | 16 µg/mL (≈ 42.2 µM) | 16 µg/mL (≈ 42.2 µM) | C/C(=N\N=C1/SCC(=O)N1Cc1cccc2ccccc12)C1CCCCC1 | > 256 µg/mL
> 256 µg/mL | > 256 µg/mL | > 256 µg/mL | > 256 µg/mL | > 256 µg/mL | > 256 µg/mL | > 256 µg/mL | 4 µg/mL (≈ 10.5 µM) | 32 µg/mL (≈ 84.3 µM) | 8 µg/mL (≈ 21.1 µM) | 4 µg/mL (≈ 10.5 µM) | 4 µg/mL (≈ 10.5 µM) | 4 µg/mL (≈ 10.5 µM) | O=C1CS/C(=N\N=C2CCCCCCC2)N1Cc1cccc2ccccc12 | > 256 µg/mL
> 256 µg/mL | > 256 µg/mL | > 256 µg/mL | > 256 µg/mL | > 256 µg/mL | > 256 µg/mL | > 256 µg/mL | 2 µg/mL (≈ 5.93 µM) | 16 µg/mL (≈ 47.4 µM) | 8 µg/mL (≈ 23.7 µM) | 16 µg/mL (≈ 47.4 µM) | 128 µg/mL (≈ 379 µM) | 256 µg/mL (≈ 759 µM) | O=C1CS/C(=N\N=C2CCCC2)N1Cc1cccc2ccccc12 | > 256 µg/mL
